Results published in PubChem BioAssay AID493104 (Broad Institute, 2011).

Tested on: Vibrio harveyi BB721 quorum sensing luminescence, 9 h
Test: V. harveyi downstream QS pathway luminescence inhibition – strain BB721 constitutive-on, dry powder, counter-screen for AI-2 quorum sensing inhibitor project, dose response (AID 493104)
Outline: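 Test system: V. harveyi BB721, constitutive-on quorum sensing strain | Input: Starting cell density OD600 0.0005 | Buffer or medium: AB (autoinducer bioassay) medium | Incubation: 9 h compound exposure at 30 °C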

Row | SMILES | AC50 [µM]
1 | Cc1cccc(NS(=O)(=O)c2ccc(Oc3ccccc3)cc2)n1 | 12.4
2 | O=C1C=C/C(=C/Br)O1 | 6.43
3 | CCc1ccc(S(=O)(=O)Nc2ccc(Br)cn2)cc1 | 11.9
4 | C=Cn1c(C(=O)O)ccc1-c1ccc(CC)cc1 | 13.8
5 | COc1cc(NC(=O)CN2C(=O)NC(c3ccccc3)(c3ccccc3)C2=O)cc(OC)c1 | 0.919
